The source of these data is ChEMBL document CHEMBL4715824, “Chemical Proteomic Characterization of a Covalent KRASG12C Inhibitor” (ACS Med Chem Lett, 2018).

What is called IC50 is the midpoint of a concentration-inhibition curve.

The source made the active and inactive calls. The calls are words filed in the database; no cut-off is given here.

Assay [1] addresses T1, Heme oxygenase 2 (Homo sapiens) (UniProt P30519).
T1 sequence (whole entry): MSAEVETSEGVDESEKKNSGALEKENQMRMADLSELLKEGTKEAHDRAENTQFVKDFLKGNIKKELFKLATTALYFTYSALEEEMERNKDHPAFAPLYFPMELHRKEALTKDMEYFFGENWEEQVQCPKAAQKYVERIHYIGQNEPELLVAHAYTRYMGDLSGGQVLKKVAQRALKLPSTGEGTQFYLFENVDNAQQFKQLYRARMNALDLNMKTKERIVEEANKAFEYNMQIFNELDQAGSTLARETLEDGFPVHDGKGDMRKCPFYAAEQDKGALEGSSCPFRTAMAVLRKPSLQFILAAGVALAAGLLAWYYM
Put plainly: Covalent binding affinity to HMOX2 at Cys282 residue in human NCI-H358 cells assessed as log2 H/L ratio at 10 uM pretreated for 3 hrs followed by N-(((6S,7R)-7-(4-chloro-3-fluorophenyl)-1,4-oxazepan-6-yl)methyl)-2-hydroxyacetamide treatment for 3 hrs by competitive TMT click chemistry pull-down experiment based LC-MS/MS analysis. In kind it is cell-based. Conditions: time 6.0 hrs. In outline:
(§1)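 H358 cells were pretreated with DMSO (n = 3) or 10 μM compound for 3 h, then 2 μM alkyne probe was added for another 3 h. Cells were lysed, clicked onto azide-agarose resin, digested, TMT-labelled and pooled. The pool was fractionated by high-pH HPLC and each fraction run twice by 60 min low-pH nano LC-MS/MS. Readout was log2 compound/DMSO normalized reporter intensity, with a least-squares means test and FDR adjustment.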

For the next assay, the target named is T2, Quinone oxidoreductase (Homo sapiens, UniProt Q08257).
T2 sequence (Q08257 whole entry): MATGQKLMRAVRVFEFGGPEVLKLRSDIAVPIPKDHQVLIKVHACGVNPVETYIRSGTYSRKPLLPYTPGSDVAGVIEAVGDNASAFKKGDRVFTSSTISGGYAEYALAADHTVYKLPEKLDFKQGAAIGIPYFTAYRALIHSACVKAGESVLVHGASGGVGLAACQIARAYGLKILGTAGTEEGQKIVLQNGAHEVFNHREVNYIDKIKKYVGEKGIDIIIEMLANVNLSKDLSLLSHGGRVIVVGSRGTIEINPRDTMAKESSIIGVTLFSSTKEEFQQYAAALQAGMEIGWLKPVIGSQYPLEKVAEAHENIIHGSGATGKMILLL
Kind of assay: Covalent binding affinity to CRYZ at Cys45 residue in human NCI-H358 cells assessed as reduction of log2 H/L ratio for tryptic peptide […] incubated for 4 hrs followed by cell lysis and subsequently labelled with light thiol probe N-((S)-18-iodo-11-isopropyl-10,13,17-trioxo-3,6-dioxa-9,12,16-triazaoctadecyl)-6-((4R,5S)-5-methyl-2-oxoimidazolidin-4-yl)hexanamide and heavy thiol probe 4 for 1 hr under dark conditions followed by tryptic digestion for overnight and measured by discovery ABPP based nano LC-MS/MS analysis. In outline: (§2)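 H358 cells were treated 4 h with DMSO, 0.08, 0.4, 2 or 10 μM, each paired with DMSO control cells, in biological duplicate. After lysis and denaturation, treated lysate took heavy thiol probe and control lysate took light probe. Lysates were combined equally, and probe-labelled tryptic peptides were streptavidin-enriched. Peptides were run twice by 180 min data-dependent nano LC-MS/MS. Hits needed log2 H/L below −0.776 (3σ) plus a dose-dependent decrease.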

A further assay has as its target T3, Heme oxygenase 2 (Homo sapiens, UniProt P30519).
T3 sequence (P30519 whole entry): T1 sequence (whole entry)
Put plainly: Covalent binding affinity to HMOX2 at Cys282 residue in human NCI-H358 cells assessed as reduction of log2 H/L ratio for tryptic peptide […] incubated for 4 hrs followed by cell lysis and subsequently labelled with light thiol probe N-((S)-18-iodo-11-isopropyl-10,13,17-trioxo-3,6-dioxa-9,12,16-triazaoctadecyl)-6-((4R,5S)-5-methyl-2-oxoimidazolidin-4-yl)hexanamide and heavy thiol probe 4 for 1 hr under dark conditions followed by tryptic digestion for overnight and measured by discovery ABPP based nano LC-MS/MS analysis. In outline: as §2

Assay [2] concerns the target Fatty acid-binding protein 5 (Homo sapiens) (UniProt Q01469). Kind of assay: Covalent binding affinity to FABP5 at Cys67 residue in human NCI-H358 cells assessed as log2 H/L ratio at 10 uM pretreated for 3 hrs followed by N-(((6S,7R)-7-(4-chloro-3-fluorophenyl)-1,4-oxazepan-6-yl)methyl)-2-hydroxyacetamide treatment for 3 hrs by competitive TMT click chemistry pull-down experiment based LC-MS/MS analysis. Conditions: time 6.0 hrs. In kind it is cell-based. In outline: as §1

The next assay relates to NCI-H358. Put plainly: Antiproliferative activity against human NCI-H358 cells harboring KRAS G12C mutant assessed as reduction in cell viability. The assay is classed as functional, cell-based.
The subject of assay [3] is GTPase KRas (Homo sapiens), P01116 [G12C]. Put plainly: Covalent binding affinity to KRAS G12C mutant at Cys12 residue in human NCI-H358 cells assessed as reduction of log2 H/L ratio for tryptic peptide LVVVGACGVGK at 2 uM incubated for 4 hrs followed by cell lysis and subsequently labelled with light thiol probe N-((S)-18-iodo-11-isopropyl-10,13,17-trio …. The assay is classed as cell-based.

A further assay deals with GTPase KRas (Homo sapiens, UniProt P01116, G12C). Kind of assay: (§3) Covalent binding affinity to KRAS G12C mutant at Cys12 residue in human NCI-H358 cells assessed as reduction of log2 H/L ratio for tryptic peptide […] incubated for 4 hrs followed by cell lysis and subsequently labelled with light thiol probe N-((S)-18-iodo-11-isopropyl-10,13,17-trioxo-3,6-dioxa-9,12,16-triazaoctadecyl)-6-((4R,5S)-5-methyl-2-oxoimidazolidin-4-yl)hexanamide and heavy thiol probe 4 for 1 hr under dark conditions followed by tryptic digestion for overnight and measured by discovery ABPP based nano LC-MS/MS analysis. A digest of the protocol:
as §2

Assay [4] deals with GTPase KRas (Homo sapiens), P01116 [G12C]. Described as §3. A digest of the protocol:
as §2

In assay [5] the target is T4, Peroxiredoxin-like 2A (Homo sapiens) (UniProt Q9BRX8).
T4 sequence (whole entry): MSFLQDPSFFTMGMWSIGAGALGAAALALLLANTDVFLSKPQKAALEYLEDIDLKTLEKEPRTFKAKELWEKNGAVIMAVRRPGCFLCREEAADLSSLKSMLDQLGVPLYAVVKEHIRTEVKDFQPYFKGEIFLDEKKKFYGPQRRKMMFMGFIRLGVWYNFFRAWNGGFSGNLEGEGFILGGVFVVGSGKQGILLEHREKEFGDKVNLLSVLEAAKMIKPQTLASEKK
Kind of assay: Covalent binding affinity to FAM213A in human NCI-H358 cells incubated for 4 hrs followed by cell lysis and subsequently labelled with light thiol probe N-((S)-18-iodo-11-isopropyl-10,13,17-trioxo-3,6-dioxa-9,12,16-triazaoctadecyl)-6-((4R,5S)-5-methyl-2-oxoimidazolidin-4-yl)hexanamide and heavy thiol probe 4 for 1 hr under dark conditions followed by tryptic digestion for overnight and measured by discovery ABPP based nano LC-MS/MS analysis.

Consider `C=CC(=O)N1CCN(c2ncnc3c(F)c(-c4c(O)cccc4F)c(Cl)cc23)CC1`, for which the Ratio in assay [1] is -0.3; in assay [2], -1.3. The 50% inhibitory concentration (IC50) at Quinone oxidoreductase was determined as 8.44 µM; on Heme oxygenase 2 it was 7.64 µM; with NCI-H358, 0.64 µM; on GTPase KRas it was 1.59 µM. Moreover, in [3], the outcome was Active. The inhibition entry in [4] is “Dose-dependent effect”. In addition, the result in [5] was inactive.
